IMP-1 inh-1: IMP-1 metallo-beta-lactamase inhibitors, primary screen, biochemical, epi-absorbance readout, Pseudomonas aeruginosa enzyme | AID 1556, 2009 | 0.45% of 290,000 active | metallo-beta-lactamase IMP-1 (Pseudomonas aeruginosa) | inhibition, % at 5.6 µM | purified IMP-1, nitrocefin hydrolysis, epi-absorbance fluorescence;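 active means inhibition above the mean plus 3 SD of all compounds in the same screening run, cut at about 4.5% in these data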;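 further: 0% = IMP-1 with DMSO and 100% = DMSO wells lacking enzyme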
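Material – recombinant IMP-1 enzyme, purified · Amount – IMP-1 0.2 nM before substrate addition · Medium – HEPES buffer pH 7.1 with ZnSO4 and Brij 35 · Timing – 25 °C, 15 min preincubation, 25 min reaction · Measured by – plate fluorescence quenching by hydrolysis product, ex 480/em 530 nm · Read-out – percent enzyme inhibition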
VIM-2 inhibitor: VIM-2 metallo-beta-lactamase inhibitors, primary screen, biochemical, epi-absorbance readout, Pseudomonas aeruginosa enzyme. purified VIM-2, nitrocefin hydrolysis, epi-absorbance fluorescence. inhibition, % at 5.6 µM. 0.89% of 290,000 active;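 active means inhibition above the mean of all tested compounds plus 3 SD, cutoff set per screening run, cut at about 7.5% in these data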;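 further: red hydrolysis product quenches plate fluorescence so inhibitors raise well fluorescence; 0% = enzyme with DMSO and 100% = DMSO without enzyme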
NS3 helicase inh: inhibitors of HCV NS3 helicase, primary screen, biochemical, Cy5 molecular beacon fluorescence. inhibition, % at 10.9 µM. AID 1800, 2009. 0.56% of 290,000 active. NS3 helicase DNA unwinding;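 active means inhibition above the mean of all tested compounds plus 3 SD, set per campaign, cut at about 35% in these data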;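 further: 0% = DMSO wells and 100% = thioflavine S control wells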
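System: HCV NS3 helicase fragment; control set: DMSO and thioflavine S; technique: Cy5 fluorescence at 0 and 60 min, beacon hairpin quenching; reagent: beacon DNA duplex substrate plus ATP; replicates: singlicate; schedule: 1 h reaction at 25 °C, ATP-initiated; medium: MOPS buffer pH 6.5 with MgCl2, DTT, Tween20, BSA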
DNA FID counter: compounds displacing fluorescent DNA intercalator, primary screen, artefact control for HCV NS3 helicase inhibitor project, biochemical, FID fluorescence; 0.17% of 290,000 active; AID 1845, 2009; inhibition, % at 7.9 µM; DNA fluorescent intercalator displacement; in the data active means inhibition above about 37%;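 further: 0% = vehicle and 100% = reference compound; higher means more ethidium bromide displaced from hairpin DNA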
UBC9 SUMO inh: inhibitors of in vitro SUMOylation cascade, primary screen, biochemical, HTRF, uHTS; 0.36% of 290,000 active; SUMO-conjugating enzyme UBC9 (Homo sapiens), P63279; inhibition, % at 35 µM; HTRF SUMOylation assay, SAE1/SAE2 + UBC9; in the data active means inhibition above about 50%, passing the limit was not always enough
Target sequence (P63279 whole entry, looked up): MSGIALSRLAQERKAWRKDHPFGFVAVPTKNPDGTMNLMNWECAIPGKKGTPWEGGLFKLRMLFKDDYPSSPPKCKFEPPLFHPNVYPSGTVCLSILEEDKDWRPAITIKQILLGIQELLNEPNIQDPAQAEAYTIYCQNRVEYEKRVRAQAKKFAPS
IMP-1 inh-2: IMP-1 metallo-beta-lactamase inhibitors, confirmation, selectivity assay for selective VIM-2 inhibitor project, biochemical, epi-absorbance readout, triplicate; AID 1856, 2009; 1,300 tested, under 10 active; purified IMP-1, nitrocefin hydrolysis, epi-absorbance fluorescence; inhibition, % at 5.6 µM; shares compounds with VIM-2 inhibitor; call rule not given here;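 further: 0% = enzyme with vehicle and 100% = vehicle without enzyme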
VIM-2 FRET inh: VIM-2 inhibitors in FRET format, confirmation, artefact control for selective VIM-2 inhibitor project, biochemical, epi-absorbance artifact exclusion; shares compounds with VIM-2 inhibitor; purified VIM-2, CCF2 FRET substrate hydrolysis; inhibition, % at 5.6 µM; 23% of 1,300 active; AID 1857, 2009;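 active means inhibition above the mean of all tested compounds plus 3 SD, cut at about 19% in these data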;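 further: 0% = VIM-2 plus DMSO and 100% = no enzyme wells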
TEM-1 counter: TEM-1 serine beta-lactamase inhibitors, counter-screen for VIM-2 inhibitor project, biochemical, epi-absorbance, HTS; shares compounds with VIM-2 inhibitor; Purified TEM-1, nitrocefin hydrolysis, epi-absorbance fluorescence; inhibition, % at 5.6 µM; 3% of 1,300 active;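 active means inhibition above that campaign's mean inhibition plus 3 SD, cut at about 0.46% in these data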;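 further: 0% = TEM-1 with DMSO and 100% = TEM-1 with 100 µM potassium clavulanate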
Target sequence (P62593 whole entry, looked up): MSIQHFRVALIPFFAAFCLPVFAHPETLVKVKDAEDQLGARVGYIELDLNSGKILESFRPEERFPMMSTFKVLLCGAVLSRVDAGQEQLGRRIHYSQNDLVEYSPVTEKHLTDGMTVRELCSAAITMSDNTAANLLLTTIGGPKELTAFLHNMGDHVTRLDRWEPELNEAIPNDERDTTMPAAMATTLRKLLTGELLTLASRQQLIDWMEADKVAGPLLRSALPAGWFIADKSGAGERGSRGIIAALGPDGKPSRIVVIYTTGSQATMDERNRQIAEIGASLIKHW
VIM-2 confirm 2: VIM-2 metallo-beta-lactamase inhibitors, confirmation, biochemical, epi-absorbance, hits shared with IMP-1 screen; purified VIM-2, nitrocefin hydrolysis; 96% of 1,300 active; inhibition, % at 5.6 µM; shares compounds with VIM-2 inhibitor; AID 2187, 2009;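 active means inhibition of the VIM-2 beta-lactamase enzyme above about 11% from the earlier first-round screen, limit read from the data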;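 further: 0% = VIM-2 with DMSO and 100% = buffer wells without enzyme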
The depositor's hits bear a star; nt = not tested or not shown. Most compounds without a hit are left out; they make up all but 2.1% or so of the library.

SMILES	IMP-1 inh-1	VIM-2 inhibitor	NS3 helicase inh	DNA FID counter	UBC9 SUMO inh	IMP-1 inh-2	VIM-2 FRET inh	TEM-1 counter	VIM-2 confirm 2
COc1cc(/C=C2/NC(=O)N(c3cccc(Cl)c3)C2=O)ccc1O	-1	-2	-6	0	15	nt	nt	nt	nt
Oc1ccc(Oc2ccc3c(C(F)(F)F)cc(C(F)(F)F)nc3n2)cc1	-1	13*	-8	-9	15	-3	-1	-6	28*
CC(C)(C)C(=O)Nc1nnc(CSCc2ccccc2F)s1	-4	26*	1	-12	-14	-3	65*	-5	48*
Cc1ccc(C(=O)NCCNC(=O)c2ccco2)cn1	-2	-1	3	-5	-2	nt	nt	nt	nt
CCc1nc2sc3ccccc3c(=O)c2c(=O)n1Cc1ccco1	-1	5	22	-13	13	nt	nt	nt	nt
CC(C)Oc1cccc(C(=O)NC(=S)Nc2ccc(N3CCN(C)CC3)cc2)c1	1	56*	-43	20	13	-3	-2	-9	70*
CN1C(=O)C2(N=c3ccccc3=N2)c2ccccc21	-1	19*	5	1	9	-2	1	-5	34*
CCCc1cc(=O)oc2c(C)c(OCC(=O)NC3CCN(Cc4ccccc4)CC3)ccc12	-3	16*	-3	15	8	-3	-6	-7	27*
Cc1c(OCC(=O)NCCN2CCOCC2)ccc2c1oc(=O)c1ccccc12	-2	28*	-1	6	20	-2	1	-13	38*
Oc1c(Br)cc(/C=N/n2c(-c3ccccc3)n[nH]c2=S)c(O)c1Br	-5	34*	7	2	6	-3	58*	-8	43*
CCCc1[nH]nc2c1C1(CCN(C(=O)OCc3ccccc3)CC1)C(C#N)=C(N)O2	-2	18*	3	-17	21	-2	22*	0.5*	6
Cc1c(OCC(=O)N2CCC(C(N)=O)CC2)ccc2c3c(c(=O)oc12)CCC3	-4	23*	10	-20	13	-2	2	-19	43*
NC(=O)SCC(=O)Nc1ccccc1C(=O)O	0	13*	10	-1	20	1	50*	-5	31*
O=C1/C(=C/c2ccccc2F)SC(=S)N1CC(=O)N1CCCCC1c1cccnc1 (stereo not given)	0	-4	-8	-33	-12	nt	nt	nt	nt
C[n+]1nc(Nc2ccccc2)sc1-c1ccc(C(=O)O)cc1	nt	nt	nt	nt	9	nt	nt	nt	nt
COc1cc2c(cc1OC)C(C)N(C(=O)c1nccnc1C(=O)O)CC2 (stereo not given)	-2	20*	-3	4	11	-3	43*	-6	33*
O=C(COC(=O)CNC(=O)c1ccc2c(c1)OCO2)Nc1ncc(Cl)cc1Cl	-2	4	-6	-5	13	nt	nt	nt	nt
Cc1c(OCC(=O)Nc2cccnc2)ccc2c3c(c(=O)oc12)CCC3	-2	24*	2	-28	5	-4	-1	-16	35*
COc1ccc(COCC(O)CN2CCC(CN3C(=O)c4cccc5cccc(c45)C3=O)CC2)cc1OC (stereo not given)	-3	14*	-26	12	-5	-4	3	-8	27*
O=C(CSc1nnc(NC(=O)C2CC2)s1)NCc1ccccc1Cl	-3	29*	-4	-9	-18	-3	53*	-6	35*
CCCCNC(=O)c1cc2c(=O)n3cccc(C)c3nc2n1C	nt	nt	nt	nt	13	nt	nt	nt	nt
Cc1ccc(NC2=C/C(=N/S(=O)(=O)c3cccs3)c3ccccc3C2=O)cc1C	-3	0	-9	0	-2	nt	nt	nt	nt
CC(C)C(NC(N)=O)C(=O)NC1CCCCC1 (stereo not given)	-4	-3	4	-1	12	nt	nt	nt	nt
CCCc1cc(=O)oc2c(C)c(OC(C)C(=O)NCc3ccccn3)ccc12 (stereo not given)	0	0	-8	-39	9	nt	nt	nt	nt
CC(Oc1cc2oc(=O)c3c(c2cc1Cl)CCC3)C(=O)NCCCn1ccnc1 (stereo not given)	-2	28*	3	1	16	0	1	2.3*	40*
SMILES	IMP-1 inh-1	VIM-2 inhibitor	NS3 helicase inh	DNA FID counter	UBC9 SUMO inh	IMP-1 inh-2	VIM-2 FRET inh	TEM-1 counter	VIM-2 confirm 2
CC(C(=O)NC1C(=O)N2C(C(=O)O)=C(CSc3nnnn3C)CSC12)n1cc(Cl)cn1 (stereo not given)	0	3	17	-16	13	nt	nt	nt	nt
Cc1cc(C)n(-c2nc(NCc3cccnc3)c3c4c(sc3n2)COC(C)(C)C4)n1	-2	48*	-2	-6	28	-3	-17	0	64*
COc1cc(CN2CCNC(=O)C2CC(=O)N2CCCN(C(C)=O)CC2)cc(OC)c1 (stereo not given)	-1	-2	2	-10	11	nt	nt	nt	nt
CCN(CC)CC(=O)Nc1cccc2c1C(=O)c1ccccc1C2=O	-2	4	13	17	10	nt	nt	nt	nt
COc1ccccc1NC(=O)CSc1nc2c(sc3ccccc32)c(=O)n1CCN(C)C	-1	3	-17	1	17	nt	nt	nt	nt
CC(Oc1ccc2c3c(c(=O)oc2c1)CCC3)C(=O)N[C@@H](Cc1ccccc1)C(=O)O (stereo not given in full)	-4	-1	10	-31	-5	nt	nt	nt	nt
CCOC(=O)N1CCN(C(=O)c2ccc3c(SCC(=O)O)c4c(nc3c2)CCCC4)CC1	-6	-3	1	-52	3	nt	nt	nt	nt
CCN=c1scc(-c2ccco2)n1/N=C/c1ccc(OC)c(O)c1	-4	-4	6	-8	0	nt	nt	nt	nt
O=C(N/N=C/c1ccc(F)cc1)c1cccc(NC(=O)c2ccc(F)cc2)c1	-2	-1	6	-10	-17	nt	nt	nt	nt
O=C1c2cccc3cccc(c23)C(=O)N1CCN1CCN(C(=S)Nc2ccc(Cl)cc2)CC1	0	4	10	10	2	nt	nt	nt	nt
Cc1cc(OCC(=O)NC2CC(C)(C)NC(C)(C)C2)c2c(C)c(C)c(=O)oc2c1	1	14*	3	13	29	-4	2	-7	18*
